One molecule from ChEMBL document CHEMBL2380244, “Optimized chemical probes for REV-ERBα” (J Med Chem, 2013) can be followed below.

For orientation: IC50 means the concentration needed to halve the response being measured. A word on the EC50: it is the concentration at which the effect is half-maximal.

The species named for assay [1] is Homo sapiens. Briefly: Selectivity ratio of IC50 for LXRalpha (unknown origin) to EC50 for biotinylated REV-ERBalpha (unknown origin).
The target in assay [2] is T1, Nuclear receptor subfamily 1 group D member 1 (Homo sapiens) (UniProt P20393).
T1 sequence (whole entry): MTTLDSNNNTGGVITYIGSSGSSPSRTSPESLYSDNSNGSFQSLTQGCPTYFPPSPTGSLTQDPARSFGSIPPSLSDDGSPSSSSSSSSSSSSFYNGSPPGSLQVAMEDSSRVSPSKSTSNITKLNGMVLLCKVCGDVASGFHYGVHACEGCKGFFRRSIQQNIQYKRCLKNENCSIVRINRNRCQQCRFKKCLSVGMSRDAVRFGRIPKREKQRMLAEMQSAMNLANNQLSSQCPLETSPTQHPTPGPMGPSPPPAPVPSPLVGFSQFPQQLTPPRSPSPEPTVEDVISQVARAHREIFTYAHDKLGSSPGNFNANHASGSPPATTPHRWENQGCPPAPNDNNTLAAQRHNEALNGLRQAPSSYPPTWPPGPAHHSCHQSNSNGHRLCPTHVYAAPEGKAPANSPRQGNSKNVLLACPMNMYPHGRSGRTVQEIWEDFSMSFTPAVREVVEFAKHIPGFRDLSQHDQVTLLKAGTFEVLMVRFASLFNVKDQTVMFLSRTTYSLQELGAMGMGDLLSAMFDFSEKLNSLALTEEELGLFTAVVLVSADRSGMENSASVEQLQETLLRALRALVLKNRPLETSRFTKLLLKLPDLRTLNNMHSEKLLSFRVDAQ
Briefly: Agonist activity at biotinylated REV-ERBalpha (unknown origin) assessed as biotinylated PGC1-beta peptide recruitment after 20 mins by Greiner assay. The method, boiled down: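 Biotinylated peptides (final 20 nM) with Eu-W1024 streptavidin (final 20 nM), 20 min RT. Biotinylated REV-ERBα (20 nM) with APC-streptavidin (10 nM), 20 min RT, then 20-fold excess biotin, 15 min RT. Receptor solution added to peptide plates, Eu/APC TR-FRET read. Four wells per peptide averaged, with standard deviation.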

Assay [3] addresses T2, Oxysterols receptor LXR-alpha (Homo sapiens, UniProt Q13133).
T2 sequence (Q13133 whole entry): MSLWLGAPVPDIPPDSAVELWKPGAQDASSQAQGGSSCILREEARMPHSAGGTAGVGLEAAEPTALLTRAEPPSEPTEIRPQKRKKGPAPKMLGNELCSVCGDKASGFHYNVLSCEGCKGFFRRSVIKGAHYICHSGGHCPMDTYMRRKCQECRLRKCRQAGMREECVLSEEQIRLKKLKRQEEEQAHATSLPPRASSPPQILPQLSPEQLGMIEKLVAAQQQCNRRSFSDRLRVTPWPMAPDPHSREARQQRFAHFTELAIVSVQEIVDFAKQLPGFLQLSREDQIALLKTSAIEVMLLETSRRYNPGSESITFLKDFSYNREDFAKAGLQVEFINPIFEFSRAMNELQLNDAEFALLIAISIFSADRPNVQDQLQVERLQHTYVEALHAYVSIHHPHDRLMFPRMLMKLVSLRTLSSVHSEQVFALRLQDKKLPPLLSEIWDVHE
Briefly: Binding affinity to LXRalpha (unknown origin) by radioligand displacement assay. Background: In a radioligand displacement assay an active substance lowers the binding of a labelled ligand.

In assay [4] the target is T1, Nuclear receptor subfamily 1 group D member 1 (Homo sapiens). Briefly: Agonist activity at REV-ERBalpha in human U2OS cells assessed as delay of peak of second cycle at 20 uM by luciferase reporter gene assay relative to DMSO-treated control. It counts as cell-based. Summed up:
(§1)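 U2OS cells stably carrying a mouse Bmal1-promoter luciferase reporter (hygromycin-selected clone) seeded at confluence in 384-well format. Rhythms synchronized by media change and checked over 48 h. Compound added, then bioluminescence recorded in real time every 20 min for 72 h in a temperature-controlled luminometer. Cells then washed and recovery oscillations in full growth medium monitored as a toxicity counter-screen.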
For orientation: Reporter assays use an easily measured gene product as a stand-in for the process of interest.

Assay [5] addresses T3, Oxysterols receptor LXR-alpha (Homo sapiens) (UniProt Q13133).
T3 sequence (whole entry): T2 sequence (Q13133 whole entry)
Briefly: Agonist activity at LXRalpha in human THP1 cells assessed as upregulation of LPS-stimulated ABCA1 mRNA expression at 10 uM after 6 hrs by RT-qPCR analysis. It counts as cell-based. As to conditions: THP-1. Summed up:
(§2)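 THP-1 cells sub-cultured in RPMI1640 with 10% FBS, stimulated with LPS 10 μg/mL in presence of DMSO or compound at 10 μM. Transcript read-out by RT-qPCR, normalized to TATA box binding protein.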
(In general: Real-time PCR tracks product formation cycle by cycle.)

The target in assay [6] is T4, Nuclear receptor subfamily 1 group D member 1 (Homo sapiens, UniProt P20393).
T4 sequence (P20393 whole entry): T1 sequence (whole entry)
Description: Agonist activity at biotinylated REV-ERBalpha (unknown origin) assessed as increase in biotinylated NCOR peptide recruitment after 1 hr by FRET assay. Summed up: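 TR-FRET: 20 nM biotinylated REV-ERBα pre-complexed with 10 nM APC-streptavidin, excess biotin added, then mixed with 20 nM biotinylated NCOR1 on 10 nM Eu-streptavidin. MOPS pH 7.5 buffer with NaF, CHAPS, BSA and 10 mM DTT. Added to compound (serial DMSO dilutions of 10 mM stocks), 1 h at RT, Eu/APC read. Data normalized to basal and minimal HTRF, fitted to a 4-parameter logistic.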

In assay [7] the target is T1, Nuclear receptor subfamily 1 group D member 1 (Homo sapiens). Briefly: Agonist activity at REV-ERBalpha in human THP1 cells assessed as downregulation of LPS-stimulated IL-6 mRNA expression at 10 uM after 6 hrs by RT-qPCR analysis. Format: cell-based. As to conditions: THP-1. The method, boiled down:
as §2

For assay [8] the target is unchanged. Description: Agonist activity at REV-ERBalpha in human U2OS cells assessed as suppression of BMAL1 expression at 20 uM after 40 hrs by luciferase reporter gene assay relative to DMSO-treated control. Format: cell-based. Summed up: as §1

Activity calls are given as the source filed them. No cut-off for these calls is given here.

For `CC(C)(C)OC(=O)CN(Cc1ccc(Cl)cc1)Cc1ccc([N+](=O)[O-])s1` [GSK-4112], the Ratio IC50/EC50 in assay [1] came out at 10. Moreover, the Activity result is “Dose-dependent effect” in assay [2] and 6% in assay [8]. In assay [3], this molecule gave an IC50 of 5000 nM. For the same molecule, the TIME in assay [4] is 0 h. Also, the outcome in assay [5] and in assay [7] was Active. For the same molecule, in assay [6], the EC50 was 500 nM.
